# Source: ChEMBL document CHEMBL1909563, “Anti-inflammatory triterpenoid saponins from the stem bark of Kalopanax pictus” (J Nat Prod, 2011)
# Calls of active or inactive are those of the source. No cut-off for these calls is given here.
# How the values were obtained:
# Type in all cases: cell-based
# [1] = Inhibition of TNF-alpha-induced NFkappaB activation in human HepG2 cells after 1 hr by luciferase reporter assay; settings: HepG2, 1 h
# Method in brief: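 HepG2 cells seeded at 1.5 × 10^5 per well, grown 24 h, then transiently transfected with NF-kB-responsive firefly luciferase reporter (minimal CMV promoter, tandem NF-kB response elements). Pretreated 1 h with DMSO vehicle or compound, then 10 ng/mL TNFα for 1 h; cells lysed, luciferin added, luminescence read.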
# [2] = tested on: HepG2; assay: Inhibition of NF-kappaB-induced COX2 mRNA expression in TNF-alpha-stimulated human HepG2 cells after 1 hr by RT-PCR analysis
# Method in brief: (§1)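 HepG2 cells stimulated with TNFα alone or with compound at 0.1, 1 and 10 μM; COX-2 and iNOS mRNA measured against β-actin housekeeping control. Mean ± SD (n = 6); significance versus TNFα-stimulated cells by Dunnett's multiple comparison test (p < 0.05, p < 0.01).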
# [3] = tested on: HepG2; assay: Cytotoxicity against human HepG2 cells by MTT assay
# [4] = tested on: HepG2; assay: Inhibition of NF-kappaB-induced iNOS mRNA expression in TNF-alpha-stimulated human HepG2 cells after 1 hr by RT-PCR analysis; method in brief: as §1
# [5] = tested on: HepG2; assay: Inhibition of NF-kappaB-induced iNOS mRNA expression in TNF-alpha-stimulated human HepG2 cells at 0.1 to 10 uM after 1 hr by RT-PCR analysis; method in brief: as §1
# [6] = tested on: HepG2; assay: Inhibition of NF-kappaB-induced COX2 mRNA expression in TNF-alpha-stimulated human HepG2 cells at 0.1 to 10 uM after 1 hr by RT-PCR analysis; method in brief: as §1
SMILES,IC50 [1] [µM],inhibition [2],Activity [3],inhibition [4],inhibition [5],inhibition [6]
C[C@@]1(CO)CC[C@]2(C(=O)O)[C@H](O)C[C@]3(C)C(=CC[C@@H]4[C@@]5(C)CCC(=O)[C@@](C)(CO)[C@@H]5CC[C@]43C)[C@@H]2C1,6.5,Dose-dependent effect,Non-toxic,Dose-dependent effect,,
COC(=O)CC[C@]1(C)[C@H]2CC=C3[C@@H]4C[C@](C)(CO)CC[C@]4(C(=O)O)CC[C@@]3(C)[C@]2(C)CC[C@H]1C(C)(O)CO (some centres not stated),9.4,Dose-dependent effect,Non-toxic,Dose-dependent effect,,
CC1(C)CC[C@]2(C(=O)O[C@@H]3O[C@H](CO)[C@@H](O)[C@H](O)[C@H]3O)CC[C@]3(C)C(=CC[C@@H]4[C@@]5(C)CC[C@H](O)[C@@](C)(CO)[C@@H]5[C@H](O)C[C@]43C)[C@@H]2C1,16.4,Dose-dependent effect,Non-toxic,Dose-dependent effect,,
CC(=O)O[C@@H]1[C@@H](OC(C)=O)[C@H](O[C@H]2CC[C@@]3(C)[C@@H](CC[C@]4(C)[C@@H]3CC=C3[C@@H]5CC(C)(C)CC[C@]5(C(=O)O[C@@H]5O[C@H](CO[C@@H]6O[C@H](CO)[C@@H](O[C@@H]7O[C@@H](C)[C@H](O)[C@@H](O)[C@H]7O)[C@H](O)[C@H]6O)[C@@H](O)[C@H](O)[C@H]5O)CC[C@]34C)[C@]2(C)CO)OC[C@@H]1O,8.9,Dose-dependent effect,Non-toxic,Dose-dependent effect,,
CC(=O)O[C@@H]1[C@@H](O)[C@H](O[C@H]2CC[C@@]3(C)[C@@H](CC[C@]4(C)[C@@H]3CC=C3[C@@H]5CC(C)(C)CC[C@]5(C(=O)O[C@@H]5O[C@H](CO[C@@H]6O[C@H](CO)[C@@H](O[C@@H]7O[C@@H](C)[C@H](O)[C@@H](O)[C@H]7O)[C@H](O)[C@H]6O)[C@@H](O)[C@H](O)[C@H]5O)CC[C@]34C)[C@]2(C)CO)OC[C@@H]1OC(C)=O,9.3,Dose-dependent effect,Non-toxic,Dose-dependent effect,,
CC1(C)CC[C@]2(C(=O)O)CC[C@]3(C)C(=CC[C@@H]4[C@@]5(C)CC[C@H](O)[C@@](C)(CO)[C@@H]5[C@H](O)C[C@]43C)[C@@H]2C1,1.4,Dose-dependent effect,Non-toxic,Dose-dependent effect,,
CC1(C)CC[C@]2(C(=O)O[C@@H]3O[C@H](CO)[C@@H](O)[C@H](O)[C@H]3O)CC[C@]3(C)C(=CC[C@@H]4[C@@]5(C)CC[C@H](O)[C@@](C)(CO)[C@@H]5CC[C@]43C)[C@@H]2C1,9.1,Dose-dependent effect,Non-toxic,Dose-dependent effect,,
C[C@@H]1O[C@@H](O[C@H]2[C@H](O[C@H]3CC[C@@]4(C)[C@@H](CC[C@]5(C)[C@@H]4CC=C4[C@@H]6CC(C)(C)CC[C@]6(C(=O)O)CC[C@]45C)[C@]3(C)CO)OC[C@H](O)[C@@H]2O)[C@H](O)[C@H](O)[C@H]1O [ALPHA-HEDERIN],5.5,Dose-dependent effect,Non-toxic,Dose-dependent effect,,
C[C@@H]1O[C@@H](O[C@H]2[C@H](O)[C@@H](O)[C@H](OC[C@H]3O[C@@H](OC(=O)[C@]45CCC(C)(C)C[C@H]4C4=CC[C@@H]6[C@@]7(C)CC[C@H](O[C@@H]8OC[C@H](O)[C@H](O)[C@H]8O)[C@@](C)(CO)[C@@H]7CC[C@@]6(C)[C@]4(C)CC5)[C@H](O)[C@@H](O)[C@@H]3O)O[C@@H]2CO)[C@H](O)[C@H](O)[C@H]1O [CAULOSIDE D],9.2,Dose-dependent effect,Non-toxic,Dose-dependent effect,,
CC1(C)CC[C@]2(C(=O)O[C@@H]3O[C@H](CO[C@@H]4O[C@H](CO)[C@@H](O)[C@H](O)[C@H]4O)[C@@H](O)[C@H](O)[C@H]3O)CC[C@]3(C)C(=CC[C@@H]4[C@@]5(C)CC[C@H](O)[C@@](C)(CO)[C@@H]5CC[C@]43C)[C@@H]2C1 [DIPSACUSSAPONIN A],6.2,Dose-dependent effect,Non-toxic,Dose-dependent effect,,
CC1(C)CC[C@]2(C(=O)O)CC[C@]3(C)C(=CC[C@@H]4[C@@]5(C)CC[C@H](O)[C@@](C)(CO)[C@@H]5CC[C@]43C)[C@@H]2C1 [HEDERAGENIN],> 20,,,,inactive,inactive
C[C@@H]1O[C@@H](O[C@H]2[C@H](O[C@H]3CC[C@@]4(C)[C@@H](CC[C@]5(C)[C@@H]4CC=C4[C@@H]6CC(C)(C)CC[C@]6(C(=O)O[C@@H]6O[C@H](CO[C@@H]7O[C@H](CO)[C@@H](O[C@@H]8O[C@@H](C)[C@H](O)[C@@H](O)[C@H]8O)[C@H](O)[C@H]7O)[C@@H](O)[C@H](O)[C@H]6O)CC[C@]45C)[C@]3(C)CO)OC[C@H](O)[C@@H]2O)[C@H](O)[C@H](O)[C@H]1O [KALOPANAXSAPONIN B],0.8,Dose-dependent effect,Non-toxic,Dose-dependent effect,,
C[C@@H]1O[C@@H](O[C@H]2[C@H](O[C@H]3CC[C@@]4(C)[C@@H](CC[C@]5(C)[C@@H]4CC=C4[C@@H]6CC(C)(C)CC[C@]6(C(=O)O[C@@H]6O[C@H](CO[C@@H]7O[C@H](CO)[C@@H](O[C@@H]8O[C@@H](C)[C@H](O)[C@@H](O)[C@H]8O)[C@H](O)[C@H]7O)[C@@H](O)[C@H](O)[C@H]6O)CC[C@]45C)[C@]3(C)CO)OC[C@H](O)[C@@H]2O[C@@H]2O[C@H](CO)[C@@H](O)[C@H](O)[C@H]2O)[C@H](O)[C@H](O)[C@H]1O [KALOPANAXSAPONIN C],3.9,Dose-dependent effect,Non-toxic,Dose-dependent effect,,
C[C@@]1(CO)CC[C@]2(C(=O)O)CC[C@]3(C)C(=CC[C@@H]4[C@@]5(C)CC[C@H](O)[C@@](C)(CO)[C@@H]5CC[C@]43C)[C@@H]2C1 [NIPPONOGENIN E],> 20,,,,,
C[C@@H]1O[C@@H](O[C@H]2[C@H](O)[C@@H](O)[C@H](OC[C@H]3O[C@@H](OC(=O)[C@]45CCC(C)(C)C[C@H]4C4=CC[C@@H]6[C@@]7(C)CC[C@H](O[C@@H]8OC[C@H](O)[C@H](O)[C@H]8O[C@@H]8O[C@@H](C)[C@H](O)[C@@H](O[C@@H]9OC[C@@H](O)[C@H](O)[C@H]9O)[C@H]8O)[C@@](C)(CO)[C@@H]7CC[C@@]6(C)[C@]4(C)CC5)[C@H](O)[C@@H](O)[C@@H]3O)O[C@@H]2CO)[C@H](O)[C@H](O)[C@H]1O [SIEBOLDIANOSIDE A],0.6,Dose-dependent effect,Non-toxic,Dose-dependent effect,,
O=C(O)c1cc(/N=N/c2ccc(S(=O)(=O)Nc3ccccn3)cc2)ccc1O [SULFASALAZINE],0.9,,,,,
